First the molecules themselves.
B1: tRNA (parent)
chain: GUUCCGUUGGCGUAAUGGUAACGCGUCUCCCUCCUAAGGAGAAGACUGCGGGUUCGAGUCCCGUACGGAACG

Fewer inactive variants are shown than the library holds.

In this data set the parent is B1. The data set can be described thus: yeast fitness relative to wild type (ratio to wild type); higher = fitter; tRNA-Arg(CCU), competitive growth, 37 C, YPD. A digest of the protocol:
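Amplicons of the tRNA-Arg(CCU) gene were sequenced, 100-nucleotide paired-end, from the start population and from each end population of a pooled yeast competition. The competition, in six parallel replicates, lasted 24 hours in YPD at 37°C. Fitness relative to wild type was calculated from changes in genotype frequencies. Genotypes had to have ≥ 100 starting reads, and estimates < 0.5 were set to 0.5.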
As to GUUCCGUUGGCGUACCGGUAACGCGUCUCCCUCCUAAGGAGACGACUGCGGGUUCGAGUCCCGUACGGAACG [A15C U16C A43C], the yeast fitness is not above 0.5.
Next, GUUCAGUUGGCGUAAUGGUAACGCGUCUACCUCCUAAGGAGAAGACUGCGGGUUCGAGUCCCGUACGGAUCG [C5A C29A A70U]: not above 0.5.
Take GUUCCCUUGGCGUAAUGGUAACGCAUCUCCCUCCUAAGGAGAAGACUGCGGGUUCGAGUCCCGUGCGGAACG [G6C G25A A65G]: the yeast fitness came out at 0.595.
Then GUUCCGUUGCCGUAAUGGUACCGCGUCUCCCUCCUAAGGAGAAGACUGCGGGUUCGAGUCCCGUAGGGAACG [G10C A21C C66G], with not above 0.5; and GAUCCGUUGACGUAAUGGUUAGGCGUCUCCCUCCUAAGGAGAACACUGCGGGUUCGAGUCGCGUACGGAACG [U2A G10A A20U C22G G44C C61G], with 0.502; and GUUCCGUUGGCGUAAUGCUAACGGGUCUCCCUCCUCACGAGAAGACUGCGGGUUCGACUCCCGUACGGAACG [G18C C24G A36C G38C G58C], with not above 0.5.
Then GUUCCGUUGGCGUAAUGGUACCGCGACUCCCUCCUAAGGUGAAGACUGCGGGUUCGAGUCCCGUACGGAACG [A21C U26A A40U], with 0.534; and GUUCCGUUGGCGUAAUGGUAACGCGUCUCCCUCCUAAGGAGAAAACUGUGGGUUCGAGUCCAGUACCGAACG [G44A C49U C62A G67C], with not above 0.5.
Then GUUCCGUUCGCGUAAUGGUAACACGUCUCCCUCCUAAGGAGAAGACUGCAGGUUCGAGUCCCGUACGGAACG [G9C G23A G50A], with not above 0.5; and GUUCCGUCGGCGUAAUGGUAACGCGUCUACCUCCUAGGGAGAAGACUGCGGGUUCGAGUCCCGUACGGAACG [U8C C29A A37G], with 0.616.
Regarding GUUCCGUUCGCGUAAUGGUAACGCGUCUCCCUCCUAAGGAGAGGACUGCGGGUUCGAGUCCCGUACGAAACG [G9C A43G G68A], the yeast fitness was not above 0.5.
Next, GUUCCGUUGGCGUAAUGGUAACGCGUUUCCCUCCUAAGGAGGAGACUGCGGGUUCGAGUCCCGUACGGAACG [C27U A42G]: 0.695; GUUCCGUUGGCGUAAUGGUAACGCGUCUCCCUCCUAAGGAGUAGACUGCGGGUUCGCGUCCCGUUCGGAACG [A42U A57C A65U]: 0.589.
Then GUUCCGUUGGCGUAAUGGUAACGCGUCUCCCUCCUAAGGAGAUGAGUGCGGGUACGAGUCCCAUACGGAACG [A43U C46G U54A G63A], with 0.726.
Then GUUCCGUUGGCGUAAUGGUAACGGGUCUGCCUCCUAGGGAGAAGACUGCGGAUUCGAGUCCUGUACGGAACG [C24G C29G A37G G52A C62U], with not above 0.5; and GUUCCGUUGGCGUAAUGGUAACGCGUCUCCCUCCUAAGGAGAGGACUGCGGGUUCGAGUCCCUAACGGAACG [A43G G63U U64A], with 0.567.
Take GUUCCGUUGGCCUAAUGGUAACGCGUCUCCCUCCUAAGGAGAAGACUGCGGGUUCGAGUCCCGUACGGCUCG [G12C A69C A70U]: the yeast fitness stood at 0.688.
Next, GUUCCGUUGGCGUAAUGGUAACGCGUCUCCCUCCUAAGGAGAAGACUGCGGGUUCGAGUCCUGUACGAAACG [C62U G68A]: 0.838; GUUCCGUUGGAGUAAUGGUAACGCGUCUCCCUCCUAAGGAGAAGAUUGCGGGAUCGAGUCCCCUACGGAACG [C11A C46U U53A G63C]: not above 0.5; GUUCCGUUGGCGUAAUGGUAACGCGUCUCUCUCCUAAGGAGAAGACUGCGGGUUCGUGUCCCGUACGGAACG [C30U A57U]: 0.863.
Then GUUCCGUUGCCGUAAUGGUAACGCGUCUCCCUCUUAAGGAGAAGACUGCGGGUUCGAGUCCCGUGCGGAACG [G10C C34U A65G], with not above 0.5; and GUUCCGUUGGCGUAAUGGUGACGUGUCUCCCUCCUAAGGAGAAGACUGCGGGUUCGAGUCCCGUACGCAACG [A20G C24U G68C], with 0.573.
Then GUUUCGUUGGCGUAAUGGUAACGCGUCUCCCUCCGAAGGAGAAGACUGCGGGUUCGAGUCCCGUGCGGAACG [C4U U35G A65G], with 0.607; and GUUCCGUUGGCGUGAUGGUAGCGCGUCUCCCUCCUAAGGAGAAGACUGCGGGUUCGAGUCCCGUACAGAACG [A14G A21G G67A], with 0.63; and GUUCCGUUGGCGUUAUAGUAACCCGUCUUCCUCGUAAGGAGAGGCCUGCGGGUGCGAGUCCCGUACGGAACG [A14U G17A G23C C29U C34G A43G A45C U54G], with not above 0.5.
For the variant GUGCUGUUGGCGUAAUGGUAACGCGACUCCCUCCUAAGGAGAAGCCUGCGGGUUCGAGCCCCGUACGGAACG [U3G C5U U26A A45C U59C], the yeast fitness was not above 0.5.
Consider GUUCCGUUGGCGUAAUGGUAACGCGUCUCCCUCCUAAGGAGAAGACUGCGGGUUCGAGUCCAGUUCGGAUCG [C62A A65U A70U], for which the yeast fitness was determined as 0.531.
Next, GUUCCGUUGGCGUAAUGGUAACGCGUCUCCUUCGUAAGGAGAAGACUGUGGAUUCGAGUCCCGUACGGUACG [C31U C34G C49U G52A A69U]: not above 0.5.
Next, GUUCCGUUGGAGUAAUGGUAACGCGUCUCCCUCCUAAGGAGAAGACUGCGGGUUUGAGUCCCGUACGGAACG [C11A C55U]: 0.514; GUUCUGUUGGCGUAGUGGUAACGCGUCUCCCUCCUAAGGAGCAGACUGAGGGUUCGAGUCCCGUACGGAACG [C5U A15G A42C C49A]: not above 0.5; GUUCCGUUGGCGAAAUGGUAACGCGUCUCCCUCCUAAGGCGAAGACUGCGGGAUCGAGUCCCGUACGGAACG [U13A A40C U53A]: 0.53.
Next, GUUCCGUUGGCGUAAUGGUAACGCGUCUCCCUCCUAAGGAGAAGACUCUGGGUUCGAGUCCCGUACGGACCG [G48C C49U A70C]: 0.592.
Regarding GUACCGUUGGCGUAAUGGUAACGCGUGUCCCUCCUAAGGAGAAGACUGCGGGUUCGAGUCCCGUACGGCACG [U3A C27G A69C], the yeast fitness was not above 0.5.
Then GUUCCGUUGGCGUAUUGGUAACGGGUCUCCCUCCUAAGGAGCAGACUGCGGGUUCGAGUCCCGUACGGAACG [A15U C24G A42C], with not above 0.5; and GUUCCGUUGGCGCAAUGGUAACCCGUCUCCCUCCUAAGGAGAAGACCGCGGGUUCGAGUCCCGUACGGAACG [U13C G23C U47C], with not above 0.5; and GUUCCGUUGGCGUAAUGGUAACGCGUCCCCCUCCUAAGGAGAAGACUGGGGGUUCGAGCCCCGUACGGAACG [U28C C49G U59C], with not above 0.5.
Then GUUGCGUUGGCGUAAUGGUAACGCGUCACCGUCCUAAGGAGAAGACUGCGGGUUCGGGUCCUGUACGGAACG [C4G U28A C31G A57G C62U], with 0.532; and GUUCCGUUGGCGUAAUGGUAGCGCGUCUCCCUCCUAAGGAGAAGACUGCGGGUUCGAGUCCCGUACUGCACG [A21G G67U A69C], with 0.528.

Source of the values: the RNAGym collection of RNA variant scans (doi:10.1126/science.aae0568).
